Measured values collected from several papers.
Lines come from different studies, so protocols differ.
Organism: Pseudomonas aeruginosa
Read-out: microbial growth

SMILES | technique | strain | time | MIC
CN(C)[C@@H]1C(O)=C(C(N)=O)C(=O)[C@@]2(O)C(O)=C3C(=O)c4c(O)c(N)nc(F)c4C[C@H]3C[C@@H]12.Cl.Cl | broth dilution | ATCC27853 |  | 4 µg/mL
CC1(C)SC2C(NC(=O)C(NC(=O)C3=C(O)C(Cc4ccccc4)NC3=O)c3ccccc3)C(=O)N2C1C(=O)O (stereo not shown) |  |  |  | 6.25 µg/mL
CC(C)Oc1c(NC(=O)c2ccc(NC(=O)[C@H](CC(N)=O)NC(=O)c3ccc(NC(=O)C(C)Oc4ccccc4)cc3)cc2)ccc(C(=O)Nc2ccc(C(=O)O)cc2)c1O (stereo partly shown) |  | PA14 |  | > 64 µg/mL
C=CCn1c(-c2ccc(Cl)c(Cl)c2)nc2ccccc21 | broth dilution | ATCC27853 |  | 512 µg/mL
O=[N+]([O-])c1ccc(-c2nc3cccc(O)c3[nH]2)o1 | broth dilution | ATCC27853 |  | > 64 µg/mL
CCCCCCC#Cc1cncc(-c2nnc(SCc3ccc([N+](=O)[O-])o3)n2C)c1 |  |  |  | ≥ 20 µg/mL
CCCCCC(=O)Oc1c(C)c(O)c(C(=O)/C=C/c2ccccc2)c(OC)c1C | broth dilution | ATCC27853 |  | 5000 µg/mL
C[C@@H](O)[C@H]1C(=O)N2C(C(=O)O)=C(S[C@@H]3CN[C@H](C(=O)N(C)C)C3)[C@H](C)[C@H]12 |  |  |  | 1.3 µM
Cc1cc(=O)[nH]n1C(=O)c1ccc(-n2c(C)ccc2C)cc1 | broth dilution | ATCC10145 | 18 h | 250 µg/mL
CC(C)COc1c(NC(=O)c2ccc(NC(=O)[C@H](CC(N)=O)NC(=O)c3ccc(NC(=O)c4ccc(C#N)cc4)cc3)cc2)ccc(C(=O)Nc2ccc(C(=O)O)cc2)c1O |  | PA14 |  | > 64 µg/mL
Fc1ccc(NCc2ccc(Oc3ccccn3)cc2)cc1 |  |  |  | > 12.5 µg/mL
CN(C)[C@@H]1C(O)=C(C(N)=O)C(=O)[C@@]2(O)C(O)=C3C(=O)c4c(cc5ccc(CN(C)S(C)(=O)=O)cc5c4O)C[C@H]3C[C@@H]12 | broth dilution | ATCC27853 |  | 32 µg/mL
CC(C)Oc1c(NC(=O)c2ccc(NC(=O)[C@H](CC(N)=O)NC(=O)c3ccc(NC(=O)c4ccc(C#N)cc4)cc3)cc2)ccc(C(=O)N[C@@H]2CONC2=O)c1O |  | PA14 |  | > 64 µg/mL
CCn1cc(C(=O)O)c(=O)c2cc(F)c(N3CCNCC3)cc21 | broth dilution | ATCC10145 | 18 h | > 5 µg/mL
CC(C)Oc1c(NC(=O)c2ccc(NC(=O)[C@H](CC(N)=O)NC(=O)c3ccc(NC(=O)c4ccc(N)cc4)cc3)cc2)ccc(C(=O)Nc2ccc(C(=O)O)cc2)c1O |  | PA14 |  | > 64 µg/mL
CO[C@H]1/C=C/O[C@@]2(C)Oc3c(C)c(O)c4c(O)c(c(/C=N/N5CCN(C)CC5)c(O)c4c3C2=O)NC(=O)/C(C)=C\C=C\[C@H](C)[C@H](O)[C@@H](C)[C@@H](O)[C@@H](C)[C@H](OC(C)=O)[C@@H]1C |  | ATCC27853 |  | 16 µg/mL
COc1c(C)c(OC(=O)c2ccccc2)c(C)c(O)c1C(=O)/C=C/c1ccccc1 | broth dilution | ATCC27853 |  | 5000 µg/mL
CC(C)Oc1c(NC(=O)c2ccc(NC(=O)[C@H](CC(N)=O)NC(=O)c3cccc(-c4cccc(C#N)c4)c3)cc2)ccc(C(=O)Nc2ccc(C(=O)O)cc2)c1O |  | PA14 |  | > 64 µg/mL
CCCCCCC/C=C/C(=O)N1C(=O)/C(=C(/C)O)C(=O)C1Cc1ccc(OC(C)(C)C)cc1 (stereo not shown) |  | PA01 |  | > 200 µg/mL

SMILES | technique | strain | time | MIC
CNC(C)C1CCC(N)C(OC2C(N)CC(N)C(OC3OCC(C)(O)C(NC)C3O)C2O)O1 (stereo not shown) | broth dilution | PAO1 |  | 4 µg/mL
CN(Cc1ccc2cc3c(c(O)c2c1)C(=O)C1=C(O)[C@]2(O)C(=O)C(C(N)=O)=C(O)[C@@H](N(C)C)[C@@H]2C[C@@H]1C3)c1ccccc1 | broth dilution | ATCC27853 |  | 32 µg/mL
O=C(CCCCCCCCCC[P+](c1ccccc1)(c1ccccc1)c1ccccc1)Nc1cc(O)c(O)c(O)c1.[Br-] | broth dilution | ATCC27853 | 18 h | > 32 µg/mL
CCN1CCN(C(=O)N[C@@H](C(=O)N[C@@H]2C(=O)N3[C@@H]2SC(C)(C)[C@@H]3C(=O)O)c2ccccc2)C(=O)C1=O |  |  |  | 12.5 µg/mL
CN(C)[C@@H]1C(O)=C(C(N)=O)C(=O)[C@@]2(O)C(O)=C3C(=O)c4c(cnc(-c5ccccc5)c4O)C[C@H]3C[C@@H]12.Cl.Cl | broth dilution | ATCC27853 |  | > 32 µg/mL
O=C(O)c1cn(C2CC2)c2cc(N3CCNCC3)c(F)cc2c1=O | broth dilution |  | 24 h | 9.43 µM
CCCCCCC/C=C/C(=O)N1C(=O)/C(=C(\O)CCCC)C(=O)C1CC(C)C (stereo not shown) |  | PA01 |  | > 200 µg/mL
CCN1CCN(C(=O)N[C@@H](C(=O)N[C@@H]2C(=O)N3C(C(=O)O)=C(CSc4nnnn4C)CS[C@H]23)c2ccc(O)cc2)C(=O)C1=O | broth dilution | PAO1 |  | 4 µg/mL
CC1(C)S[C@@H]2[C@H](NC(=O)C(C(=O)O)c3ccccc3)C(=O)N2[C@H]1C(=O)O (stereo partly shown) | broth dilution | CMCC10104 |  | > 200 µM
CN(C)CC(C)(C)CNc1nc(F)c2c(c1O)C(=O)C1=C(O)[C@]3(O)C(=O)C(C(N)=O)=C(O)[C@@H](N(C)C)[C@@H]3C[C@@H]1C2.Cl | broth dilution | ATCC27853 |  | 32 µg/mL
Cc1ccccc1NCc1ccc(Oc2ccccn2)cc1 |  |  |  | > 50 µg/mL
CC(C)Oc1c(NC(=O)c2ccc(NC(=O)[C@H](CC(N)=O)NC(=O)c3ccc(NC(=O)CCc4ccc(C#N)cc4)cc3)cc2)ccc(C(=O)Nc2ccc(C(=O)O)cc2)c1O |  | PA14 |  | > 64 µg/mL
CN(C)[C@@H]1C(O)=C(C(N)=O)C(=O)[C@@]2(O)C(O)=C3C(=O)c4c(cc5ccc(CN6CCCC6)cc5c4O)C[C@H]3C[C@@H]12 | broth dilution | ATCC27853 |  | 32 µg/mL
CCCCCCC/C=C/C(=O)N1C(=O)/C(=C(\O)c2ccncc2)C(=O)C1CC(C)C (stereo not shown) |  | PA01 |  | > 200 µg/mL
CC(=O)Nc1ccc(C(=O)Nc2ccc(C(=O)N[C@@H](CC(N)=O)C(=O)Nc3ccc(C(=O)Nc4ccc(C(=O)Nc5ccc(C(=O)O)cc5)c(O)c4OC(C)C)cc3)cc2)cc1 |  | PA14 |  | > 64 µg/mL
CN(C)[C@@H]1C(O)=C(C(N)=O)C(=O)[C@@]2(O)C(O)=C3C(=O)c4c(O)cccc4[C@@](C)(O)[C@H]3C[C@@H]12 |  | ATCC27853 |  | 8 µg/mL
CCCNc1nc(N(C)C)c2c(c1O)C(=O)C1=C(O)[C@]3(O)C(=O)C(C(N)=O)=C(O)[C@@H](N(C)C)[C@@H]3C[C@@H]1C2.Cl.Cl | broth dilution | ATCC27853 |  | > 32 µg/mL
O=C(Nc1ccc(S(=O)(=O)c2nccs2)cc1)c1cc(N=Nc2nccs2)ccc1O | broth dilution |  |  | 100 µg/mL
